Test results from ChEMBL document CHEMBL5712908, “A genome-wide RNAi screen reveals essential therapeutic targets of breast cancer stem cells” (2019).
The source made the active and inactive calls. The calls are words filed in the database; no cut-off is given here.

Columns and labels:
SUM149PT [1] = assay: Anticancer activity against human SUM149 cells assessed as ALDHbr cells at 10 uM by LSR2 cytometer (reference value: 4.8%); format: functional
SUM149PT [2] = assay: Anticancer activity against human SUM149 cells assessed as ALDHbr cells at 1 mM by LSR2 cytometer (reference value: 4.8%); format: functional; set-up: dose or concentration left out as unconfirmed
SUM-159-PT [3] = assay: Antitumor activity against human SUM159 cells assessed as K-score by measuring ALDHbr cells by LSR2 cytometer; format: functional
Outline: (§1)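 Cell lines exposed for 72 h in adherent culture to a range of concentrations centred on the MTS-derived IC50. ALDHbr proportion measured by ALDEFLUOR flow cytometry (LSR2). K-score is the linear regression coefficient, on log10-transformed doses, between the untreated condition and the dose predicted to give a 50% decrease or increase in ALDHbr proportion versus control.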

MDA-MB-436 = assay: Antitumor activity against human MDA-MB-436 cells assessed as K-score by measuring ALDHbr cells by LSR2 cytometer; format: functional; outline: as §1
SUM149PT [4] = assay: Synergistic anticancer activity against human SUM149 cells assessed as decrease in docetaxel induced primary tumor sphere formation at 62 nM incubated for 72 hrs in presence of salinomycin by Extreme limiting dilution analysis; format: functional, cell-based
Outline: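 72 h adherent pretreatment (Sal/JQ1 62 nM/62 nM; docetaxel added at 2 nM where used), then single cells plated in ultra-low attachment 96-well plates in serum-free mammary epithelium basal medium at 25/10/5/3/2/1 cells/well (18–36 wells/condition). Wells with ≥1 sphere after 10 days scored positive; sphere-forming frequency by ELDA. Secondary spheres from dissociated primary spheres. n = 4; pairwise chi-square.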

SUM-159-PT [5] = assay: Induction of apoptosis in human SUM159 cells expressing ALDHbr upto 100 uM incubated for 72 hrs by ALDEFLUOR/YO-PRO-3/ Hoechst 33342 staining based high content imaging microscopic analysis; format: functional, cell-based
Outline: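 SUM159 at 3,000 cells/well on collagen plates, dosed at 6, 24 and 48 h post-seeding; 0.1% DMSO negative control, cisplatin positive control. At 72 h stained 30 min at 37°C with ALDEFLUOR, YO-PRO-3 and Hoechst 33342, then imaged ice-cold. YO-PRO-3-positive nuclei (above untreated signal) counted over total cells, per ALDHbr/ALDH- subpopulation; n = 6.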

SUM-159-PT [6] = assay: Synergistic apoptosis in human SUM159 cell expressing ALDH at 500 nM incubated for 72 hrs in presence of salinomycin by ALDEFLUOR/YO-PRO-3/ Hoechst 33342 staining based high content imaging microscopic analysis; format: functional
Outline: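 SUM159 cells seeded at 3,000 cells/well in collagen-coated 96-well plates. Drug added at 6, 24 and 48 h post-seeding. Cisplatin served as positive control and 0.1% v/v DMSO as vehicle control. At 72 h post-seeding, cells were stained with ALDEFLUOR, YO-PRO-3 (1/4,000) and Hoechst 33342 (10 μg/ml) in ALDEFLUOR buffer for 30 min at 37°C, then imaged on ice by high-content microscopy, 9 fields/well. DEAB set the ALDHbr gate. YO-PRO-3⁺ fraction per subpopulation was gated against untreated cells.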

SUM-159-PT [7] = assay: Synergistic anticancer activity against human SUM159 cells expressing BFP assessed as reduction in ALDHbr cell at 5 to 500 nM in presence of salinomycin by LSR2 cytometer analysis; format: functional, cell-based; details: dose 5-500 nM
SUM-159-PT [8] = assay: Anticancer activity against human SUM159 cells expressing BFP assessed as reduction in ALDHbr cell at 50 nM by LSR2 cytometer analysis; format: functional
SUM-159-PT [9] = assay: Synergistic anticancer activity against human SUM159 cells expressing BFP assessed as reduction in ALDHbr cell 50 nM in presence of salinomycin by LSR2 cytometer analysis; format: functional
Breast cancer cell line [10] = assay: Antitumor activity against human CRCM404 negative breast cancer cells orthotopically xenografted in NSG mouse model of PDX assessed as reduction in tumor volume at 50 mg/kg, ip 5 out of 7 for 2 weeks; format: functional, organism-based
Outline: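 Chemo-naïve triple-negative PDX cells injected at 100,000 per fat pad, two fat pads per NSG mouse. At ~80 mm³ tumours, mice received i.p. 3 mg/kg daily for 14 days or 50 mg/kg 5 of 7 days for 2 weeks; placebo was DMSO/HPCD 10% (1:9). Five mice (10 tumours) per group. Tumour growth monitored; after 2 weeks tumours dissociated, mouse cells excluded via anti-H2Kd, ALDHbr measured by ALDEFLUOR flow cytometry and normalised to vehicle.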

Breast cancer cell line [11] = assay: Synergistic antitumor activity against human CRCM494 negative breast cancer cells orthotopically xenografted in NSG mouse model of PDX assessed as reduction in tumor volume at 50 mg/kg, ip 5 out of 7 for 2 weeks cotreated with salinomycin; format: functional, organism-based
Outline: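 Orthotopic PDX in NSG mice, 100,000 cells per fat pad, two pads per mouse; treatment from ~80 mm³ tumours with salinomycin i.p. 3 mg/kg daily 14 days, JQ1 i.p. 50 mg/kg 5 of 7 days for 2 weeks, or combination, against placebo DMSO/HPCD 10% (1:9). Tumour growth monitored; n = 10 tumours per group.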

Breast cancer cell line [12] = assay: Synergistic apoptosis activity in patient-derived breast cancer cells orthotopically xenografted in NSG mouse model of PDX assessed as increase in cleaved caspase-3 at 50 mg/kg, ip 5 out of 7 for 2 weeks by Immunostaining analysis; format: functional, organism-based; details: Homo sapiens
Outline: (§2)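 Paraffin sections of treated PDX tumours deparaffinised and subjected to antigen retrieval in citrate buffer pH 6. Peroxidase staining with ready-to-use Ki67 or cleaved caspase-3 antibody, DAB substrate, haematoxylin counterstain. Proportion of positive cells quantified; n = 3; t-test.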

Breast cancer cell line [13] = assay: Synergistic apoptosis activity in patient-derived breast cancer cells orthotopically xenografted in NSG mouse model of PDX assessed as increase in cleaved caspase-3 at 50 mg/kg, ip 5 out of 7 for 2 weeks cotreated with salinomycin by Immunostaining analysis; format: functional, organism-based; details: Homo sapiens; outline: as §2
Breast cancer cell line [14] = assay: Synergistic antitumor activity against human reimplanted CRCM434 negative breast cancer cells orthotopically xenografted in NSG mouse model of PDX assessed as reduction tumor volume at 50 mg/kg, ip 5 out of 7 for 2 weeks cotreated with salinomycin by limiting dilation analysis; format: functional, organism-based
Breast cancer cell line [15] = assay: Synergistic antitumor activity against human CRCM434 negative breast cancer cells xenografted in NSG mouse model of PDX assessed as reduction metastasis formation in lung at 50 mg/kg, ip 5 out of 7 for 2 weeks cotreated with salinomycin; format: functional, organism-based
Outline: (§3)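 Luciferase-expressing PDX cells sorted H2Kd⁻ and viable, 100,000 in 100 μl PBS injected in NSG tail vein. From the next day, salinomycin 3 mg/kg i.p. daily and/or JQ1 50 mg/kg i.p. 5 of 7 days for 2 weeks. Lungs and liver imaged by bioluminescence after i.p. luciferin 30 mg/kg; normalised photon flux; 10 mice/group; Wilcoxon test.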

Breast cancer cell line [16] = assay: Synergistic antitumor activity against human CRCM404 negative breast cancer cells xenografted in NSG mouse model of PDX assessed as reduction metastasis formation in lung at 50 mg/kg, ip 5 out of 7 for 2 weeks cotreated with salinomycin; format: functional, organism-based; outline: as §3

Cc1sc2c(c1C)C(c1ccc(Cl)cc1)=N[C@@H](CC(=O)OC(C)(C)C)c1nnc(C)n1-2
Activity (SUM149PT [1]): 5.1% | Activity (SUM149PT [2]): 1.2% | Activity (SUM-159-PT [3]): -0.2 | Activity (MDA-MB-436): -0.15 | Activity (SUM149PT [4]): Active | Activity (SUM-159-PT [5]): Active | Activity (SUM-159-PT [6]): Active | Activity (SUM-159-PT [7]): Active | fold change (FC) (SUM-159-PT [8]): 2 | fold change (FC) (SUM-159-PT [9]): 4 | Activity (Breast cancer cell line [10]): Active | Activity (Breast cancer cell line [11]): Active | Activity (Breast cancer cell line [12]): inactive | Activity (Breast cancer cell line [13]): inactive | Activity (Breast cancer cell line [14]): Active | Activity (Breast cancer cell line [15]): Active | Activity (Breast cancer cell line [16]): Active
